# Hits are enriched below; roughly 6.4% of the tested compounds scored in any of these assays.
# EBV gp42 inh = EBV gp42 inhibition; Fluorescence polarization binding assay, mP read-out; Q1HVG2; inhibition, % (tested at 21.74 µM); 220,000 tested, 0.42% active; AID 1085; in the data active = inhibition above about 50%
# Target sequence (Q1HVG2 whole entry, looked up): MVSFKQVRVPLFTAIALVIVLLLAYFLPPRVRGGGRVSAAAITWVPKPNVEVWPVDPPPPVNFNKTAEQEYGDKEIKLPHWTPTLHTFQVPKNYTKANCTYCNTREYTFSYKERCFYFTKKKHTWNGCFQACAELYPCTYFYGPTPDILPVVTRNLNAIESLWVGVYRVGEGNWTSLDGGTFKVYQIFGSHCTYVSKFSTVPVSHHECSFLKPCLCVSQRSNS
# MPTP inh = permeability transition pore inhibition. inhibition, % at 10 µM. 360,000 tested, 1.4% active. isolated mouse mitochondria, Ca2+ swelling absorbance, 30 min;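 active = inhibition of 50% or more, scaled per plate between neutral and stimulator controls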;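 note: 0% = DMSO wells given calcium and 100% = 1 mM EGTA wells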
# GRIN3A LBD mod = modulators (binders) of human NR3A ligand-binding domain. NR3A LBD differential scanning fluorimetry, Tm shift; 0% = protein alone, 100% = glycine-bound protein. Tm shift relative to glycine control, % at 25 µM. 340,000 tested, 2.5% active. AID 1259313;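 active = melting temperature shift of at least 10% of the positive control shift, at one fixed dose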
# CHOP inhibitor = inhibitors of CHOP induction in ER stress response | CHO-K1 CHOP-promoter luciferase, tunicamycin-induced, 15-18 h | inhibition, % at 10 µM | 220,000 tested, 3.8% active;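 active = compounds that reduced the stress-induced luciferase reporter signal by more than about 70% of percent inhibition, limit read from the data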;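 note: 0% = tunicamycin plus vehicle and 100% = wells without tunicamycin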
# Tb MetRS inh = Trypanosoma brucei MetRS inhibition; AID 624268; purified T. brucei MetRS, ATP depletion, Kinase-Glo luminescence; inhibition, % at 11.9 µM; 360,000 tested, 0.4% active;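 active = inhibition above a per-plate cutoff of the control wells' mean inhibition plus 3 SD, cut at about 5.5% in these data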;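 note: 0% = DMSO wells median and 100% = median of wells with control inhibitor compound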
#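 Material – parasite MetRS enzyme · Medium – HEPES-MgCl2-KCl buffer plus DTT, spermine, BSA, pyrophosphatase · Reagent – ATP, methionine and E. coli bulk tRNA substrates · Times – 15 min enzyme-compound preincubation, 2 h reaction, 10 min detection, 25 °C · Measured by – luminescence of leftover ATP · Evaluation – percent inhibition relative to median high and low control wells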
# WT yeast gro inh = growth inhibition of WT yeast, mitochondrial fusion screen. mitochondrial fusion phenotypic screen, WT strain. inhibition, % at 10 µM. 190,000 tested, 2.1% active. AID 1362; in the data active = inhibition above about 58%; tested in S. cerevisiae
# Tb MetRS conf = confirmation of Trypanosoma brucei MetRS inhibitors. shares compounds with Tb MetRS inh. inhibition, % at 11.9 µM. T. brucei MetRS enzyme, luminescence (ATP depletion). AID 624412. 1,400 tested, 93% active; in the data active = inhibition above about 7%
# Jurkat tox = counter-screen for T. brucei MetRS inhibitors: Jurkat cell cytotoxicity | shares compounds with Tb MetRS inh | Jurkat cells viability, ATP luminescence | inhibition, % at 8.3 µM | 1,400 tested, 12% active; in the data active = inhibition above about 15%;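 note: 0% = vehicle and 100% = reference inhibitor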
# Tb MetRS inh FP = T. brucei MetRS inhibition, orthogonal assay. purified T. brucei MetRS, fluorescence polarization. 1,400 tested, 44% active. shares compounds with Tb MetRS inh. inhibition, % at 11.9 µM; in the data active = inhibition above about 17%;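 note: 0% = vehicle wells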
# An asterisk follows results filed as active; . = no result given.
SMILES,EBV gp42 inh,MPTP inh,GRIN3A LBD mod,CHOP inhibitor,Tb MetRS inh,WT yeast gro inh,Tb MetRS conf,Jurkat tox,Tb MetRS inh FP
Cc1ccnc(NCc2ccc(Br)cc2)c1,.,0,1,.,6.0*,.,15*,-1,6
Clc1ccc2nc(C3CCN(Cc4nnnn4C4CCCCC4)CC3)[nH]c2c1,0,1,3,3,69*,-15,81*,3,56*
Cc1[nH]c2ccccc2c1C(=O)CSc1nc2ccccc2c(=O)n1CCCN1CCOCC1,-3,-1,-4,-3,0,-6,.,.,.
Cc1ccccc1-c1cnc(C(O)c2cc(Cl)cc(Cl)c2)[nH]1 (stereo not drawn),.,16,.,.,53*,.,81*,6,57*
CCc1ccc2c(c1)cc(CN(Cc1ccco1)C(C)=O)c1nnnn12,1,-1,0,-7,-1,-4,.,.,.
Cn1nnc(NCc2cc(Br)ccc2OCc2ccccc2F)n1,-4,6,-4,12,20*,10,24*,9,9
Cc1cc(C(O)c2ncc(-c3ccc(Cl)cc3)[nH]2)ccc1F (stereo not drawn),.,2,.,.,3,.,.,.,.
OC(c1cc(Cl)cc(Cl)c1)c1ncc(-c2cccc(F)c2)[nH]1 (stereo not drawn),.,22,.,.,42*,.,77*,-1,55*
Oc1ccc(Cl)cc1C=NCCc1ccccc1,-14,8,1,34,-1,0,.,.,.
COc1cccc(C2c3[nH]c4ccccc4c3C[C@H]3C(=O)N(c4ccccc4C(=O)N4CCCC4C(=O)O)C(=O)N23)c1 (stereo partly drawn),.,-1,0,.,6.4*,.,16*,-1,4
CS(=O)(=O)Cc1nc2ccccc2n1CC(=O)Nc1cccc(S(=O)(=O)N2CCCC2)c1,.,1,1,.,10*,.,33*,0,10
Cc1nc2ccccc2c2oc(C(=O)N3CCc4ccccc4C3)cc12,8,-1,-1,60,8.7*,18,8.9*,6,11
N#C/C(=C/c1ccc(O)c(O)c1)C(=O)NCc1ccc(Cl)cc1,.,0,3,.,15*,.,36*,17*,11
COc1cccc(OC)c1C(=O)Nc1ccc(C)cc1C(=O)c1ccccc1,-9,1,0,5,0,5,.,.,.
c1ccc2c(c1)[nH]c1c(N3CCC4(CC3)OCCO4)ncnc12,-25,46,-1,33,1,17,.,.,.
C#C[C@]1(O)CC[C@H]2[C@@H]3CCC4=Cc5oncc5CC4(C)[C@H]3CCC21C (stereo partly drawn),.,.,.,16,.,.,.,.,.
N#C/C(=C/c1cccc(O)c1)C(=O)NCc1ccc(Cl)cc1,.,0,-5,.,0,.,.,.,.
O=C(CSc1ccc(-c2nc3ccccc3[nH]2)cn1)N1CCN(C(=O)c2ccco2)CC1,14,0,0,1,7.8*,4,15*,15*,12
Cc1ccc(Cn2nnnc2CN2CCC(NC(=O)c3ccc(Br)cc3)CC2)cc1,-12,-3,0,30,-1,-1,.,.,.
OCC1(Cc2ccccc2Cl)CCN(C/C=C/c2ccccc2)CC1,-7,3,-2,29,7.2*,35,19*,5,4
Cc1cc(N)c(-n2cc3c(=O)n(C)c(=O)n(C)c3c2)cc1C,-7,0,6,-3,-2,24,.,.,.
Cc1cc(C)cc(C(O)c2ncc(-c3ccc4ccccc4c3)[nH]2)c1 (stereo not drawn),.,4,.,.,7.5*,.,30*,7,17*
Cc1ccc2nc(NC(=O)Cc3cccs3)sc2c1,-15,-1,-6,-8,-1,2,.,.,.
CN1CC(=O)N2C(c3ccc(Cl)cc3)c3[nH]c4ccccc4c3C[C@H]2C1=O (stereo partly drawn),.,1,1,.,7.2*,.,18*,43*,0
Cc1ccc(Cn2nnnc2CN2CCC(c3nc4ccc(Cl)cc4[nH]3)CC2)cc1,15,9,-5,-7,21*,3,36*,43*,12
SMILES,EBV gp42 inh,MPTP inh,GRIN3A LBD mod,CHOP inhibitor,Tb MetRS inh,WT yeast gro inh,Tb MetRS conf,Jurkat tox,Tb MetRS inh FP
COc1cccc(C2c3[nH]c4ccccc4c3C[C@H]3C(=O)N(CCCCCO)CC(=O)N23)c1 (stereo partly drawn),.,1,-4,.,10.0*,.,21*,10,1
O=C1[C@@H]2Cc3c([nH]c4ccccc34)C(c3ccc([N+](=O)[O-])cc3)N2C(=O)CN1C1CC1 (stereo partly drawn),.,0,2,.,9.4*,.,20*,9,8
Cc1ccc2nc(N/C(=N/S(=O)(=O)c3cccs3)c3ccccc3Cl)sc2c1,10,5,0,-19,6.8*,1,13*,4,8
OCC1(CCc2ccccc2)CCN(C/C=C/c2ccccc2)CC1,.,2,-4,.,0,.,.,.,.
OC1(c2cccc(C(F)(F)F)c2)CCN(c2ncnc3c2[nH]c2ccccc23)CC1,-10,21,3,71*,6.1*,85*,14*,16*,9
COc1cccc(CNc2ccc(S(=O)(=O)Nc3nccs3)cc2)c1O,6,2,-2,17,0,14,.,.,.
Cc1ccccc1-c1cnc(C(O)c2ccc(Cl)cc2C)[nH]1 (stereo not drawn),.,3,.,.,0,.,.,.,.
COc1ccc(C(=O)c2c3ccc(C(F)(F)F)cc3[n+]([O-])n2CCCN)cc1,.,12,2,.,-1,.,.,.,.
Cc1ccccc1Oc1cc(NC(=O)Cn2cnc([N+](=O)[O-])c2)cc([N+](=O)[O-])c1,-7,4,9,24,9.6*,0,24*,12,17*
Cc1cc(C)cc(C(O)c2ncc(-c3ccccc3C(F)(F)F)[nH]2)c1 (stereo not drawn),.,2,.,.,1,.,.,.,.
CC(C(=O)N1CCOCC1)c1ccc([N+](=O)[O-])cc1 (stereo not drawn),-3,0,1,35,-1,-26,.,.,.
OC(c1cc(F)cc(Cl)c1)c1ncc(-c2ccccc2C(F)(F)F)[nH]1 (stereo not drawn),.,11,.,.,26*,.,48*,81*,23*
OC(c1cc(F)cc(Cl)c1)c1ncc(-c2ccc(Cl)cc2)[nH]1 (stereo not drawn),.,21,.,.,34*,.,69*,12,47*
O=S(=O)(Nc1nccs1)c1ccc(NCc2cc(Br)cc(Br)c2O)cc1,-6,4,8,6,36*,.,68*,-9,24*
CCN(CC(=O)Nc1c(F)cccc1F)C(=O)c1ccc(=O)[nH]c1,.,2,1,.,0,.,.,.,.

# Screening data deposited in PubChem BioAssay by several laboratories.
